Experimental data taken from ChEMBL document CHEMBL4043182, “On the synthesis of quinone-based BODIPY hybrids: New insights on antitumor activity and mechanism of action in cancer cells” (Bioorg Med Chem Lett, 2017).
Activity calls are given as the source filed them. No cut-off for these calls is given here.

Tests used:
[1] = test system: SF-295; test: Induction of oxidative stress in human SF295 cells assessed as total GSH levels at 5 uM after 24 hrs by spectrophotometric analysis (reference value: 3.16 +/- 0.21 microg/mg); format: functional
[2] = Selective index, ratio of IC50 for chinese hamster V79 cells to IC50 for human MDA-MB-435 cells
Summary of the method: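 Selectivity index is the ratio of the IC50 in a non-cancer murine line (V79 or L929) to the IC50 in the cancer line. […] MTT was 0.5 mg/mL for 3 h, formazan dissolved in DMSO and read at 595 nm as % of control. IC50s were derived by nonlinear regression; triplicate, at least three repeats.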

[3] = test system: HCT-116; test: Induction of oxidative stress in human HCT116 cells assessed as total GSH levels at 5 uM after 24 hrs by spectrophotometric analysis (reference value: 3.74 +/- 0.55 microg/mg); format: functional
[4] = test system: HCT-116; test: Geno-toxicity in human HCT116 cells assessed as induction of DNA damage at 2.5 to 10 uM after 24 hrs in absence of NAC by alkaline comet assay; format: functional, cell-based
Summary of the method: (§1)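 Alkaline comet assay after 24 h at 2.5, 5 and 10 µM, with or without 24 h pretreatment with 5 mM NAC. Cells were trypsinized and embedded in 0.75% low-melting agarose, then lysed at pH 10, 4 °C, ≥1 h. DNA was unwound 20 min at pH >13 and electrophoresed 20 min at 25 V, 300 mA (0.86 V/cm), then stained with ethidium bromide. 100 cells (2 slides) were scored in classes 0–4 for a damage index. Mean ± SEM, three independent experiments in triplicate.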

[5] = test system: L929; test: Cytotoxicity against mouse L929 cells after 24 hrs in absence of GSH-OEt by MTT assay; format: cell-based; settings: L929, 24 h
Summary of the method: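 24 h MTT exposure (0.04–40.92 µM in 0.1% DMSO), with or without co-treatment with GSH ethyl ester (15 mM) to gauge the ROS contribution. MTT was 0.5 mg/mL for 3 h, with formazan dissolved in DMSO and absorbance at 595 nm expressed as % of control. Triplicate, repeated at least three times.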

[6] = test system: SF-295; test: Induction of oxidative stress in human SF295 cells assessed as total GSH levels at 5 uM treated 24 hrs post NAC addition measured after 24 hrs by spectrophotometric analysis (reference value: 3.16 +/- 0.21 microg/mg); format: functional
Summary of the method: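 Cells were pretreated 24 h with 5 mM NAC, then exposed 24 h to test compound at 5 µM. Controls received 0.1% DMSO. Extracts were prepared by sonication and HClO4 precipitation, then neutralized with KOH. Total glutathione was read by DTNB/glutathione reductase/NADPH rate at 412 nm. GSSG was measured after 4-vinylpyridine (0.1%, 1 h, RT) and GSH derived by difference. Values are normalized to protein, triplicates, three independent runs.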

[7] = test system: L929; test: Geno-toxicity in mouse L929 cells assessed as induction of DNA damage at 2.5 to 10 uM treated 24 hrs post NAC addition measured after 24 hrs by alkaline comet assay; format: cell-based; settings: l929, 24 h; summary of the method: as §1
[8] = Drug uptake in lysosomes of human PC3 cells at 5 uM after 10 mins by LysoTracker Red dye-based confocal microscopic analysis; format: ADME, cell-based; settings: pc-3, 10 min
Summary of the method: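 PC3 cells were grown in DMEM with 10% FBS, antibiotics and 2 mM L-glutamine at 37 °C, 5% CO2. Cells were incubated with compound (5 µM) plus LysoTracker Red or MitoTracker Red for 10 min at 37 °C. Live cells were imaged in phenol red-free DMEM by confocal microscopy with a 40X oil objective, exciting at 488 nm (compound) and 543 nm (tracker dyes).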

[9] = test system: HCT-116; test: Induction of oxidative stress in human HCT116 cells assessed as GSH to GSSG ratio at 5 uM after 24 hrs by spectrophotometric analysis (reference value: 3.09 +/- 0.33 microg/mg); format: functional
[10] = test system: L929; test: Induction of oxidative stress in mouse L929 cells assessed as total GSH levels at 5 uM treated 24 hrs post NAC addition measured after 24 hrs by spectrophotometric analysis (reference value: 3.76 +/- 0.51 microg/mg); format: cell-based; settings: l929, 24 h
[11] = test system: HCT-116; test: Induction of oxidative stress in human HCT116 cells assessed as total intracellular thiol levels at 5 uM after 24 hrs by spectrophotometric analysis (reference value: 5.02 +/- 0.91 microg/mg); format: functional
[12] = test system: L929; test: Induction of oxidative stress in mouse L929 cells assessed as total intracellular thiol levels at 5 uM treated 24 hrs post NAC addition measured after 24 hrs by spectrophotometric analysis (reference value: 4.87 +/- 0.25 microg/mg); format: cell-based; settings: l929, 24 h
[13] = test system: HCT-116; test: Induction of oxidative stress in human HCT116 cells assessed as total intracellular thiol levels at 5 uM treated 24 hrs post NAC addition measured after 24 hrs by spectrophotometric analysis (reference value: 5.02 +/- 0.91 microg/mg); format: functional
[14] = test system: HCT-116; test: Induction of lipid peroxidation in human HCT116 cells assessed as increase in MDA levels at 2.5 to 10 uM after 24 hrs in absence of NAC by TBARS assay; format: functional, cell-based
Summary of the method: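 TBARS: cells were exposed 24 h, with or without 24 h prior 5 mM NAC, and lysed in Tris-HCl. Lysate was heated with TCA/0.25 M HCl and 6.7 mg/mL TBA for 15 min at 100 °C, centrifuged, and read at 532 nm. Hydrolyzed tetramethoxypropane served as standard, with values normalized to protein. H2O2 (10 µM) was the positive control. Three independent experiments in triplicate; ANOVA/Tukey.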

[15] = test system: SF-295; test: Geno-toxicity in human SF295 cells assessed as induction of DNA damage at 2.5 to 10 uM treated 24 hrs post NAC addition measured after 24 hrs by alkaline comet assay; format: functional, cell-based; summary of the method: as §1
[16] = test system: PC-3; test: Induction of oxidative stress in human PC3 cells assessed as total GSH levels at 5 uM after 24 hrs by spectrophotometric analysis (reference value: 3.04 +/- 0.51 microg/mg); format: functional
[17] = test system: PC-3; test: Antiproliferative activity against human PC3 cells after 72 hrs by MTT assay; format: functional, cell-based; settings: PC-3, 72 h
Summary of the method: (§2)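 MTT reduction: cancer lines plated at 0.7×10^5 to 0.3×10^6 cells/well, V79 and L929 fibroblasts at 0.5×10^5 cells/well. Compounds in DMSO (0.1%) were given for 24 h at 0.04–40.92 µM or 72 h at 0.04–8.19 µM. Fresh medium with 0.5 mg/mL MTT was added for 3 h, then formazan was dissolved in DMSO and read at 595 nm as % of control. IC50 came from nonlinear regression with 95% CI. Doxorubicin (0.001–1.06 µM) was the positive control. Triplicate, ≥3 repeats.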

[18] = test system: HCT-116; test: Induction of oxidative stress in human HCT116 cells assessed as total GSH levels at 5 uM treated 24 hrs post NAC addition measured after 24 hrs by spectrophotometric analysis (reference value: 3.74 +/- 0.55 microg/mg); format: functional
[19] = test system: SW-620; test: Antiproliferative activity against human SW620 cells after 72 hrs by MTT assay; format: functional, cell-based; settings: SW-620, 72 h; summary of the method: as §2
[20] = test system: L929; test: Induction of oxidative stress in mouse L929 cells assessed as total GSSG levels at 5 uM after 24 hrs by spectrophotometric analysis (reference value: 1.05 +/- 0.33 microg/mg); format: cell-based; settings: l929, 24 h

Drug uptake [8]: Metabolite_Notdetected
Activity [10]: 3.89 µg/mg
Activity [12]: 5.21 µg/mg
IC50 [17]: 380 nM
IC50 [19]: 680 nM
Activity [20]: 2.27 µg/mg
Structure (SMILES): CC1(C)OC2=C(C(=O)C(=O)c3ccccc32)C1n1cc(CNC2=[N+]3C(=C(c4ccccc4)c4ccc(Cl)n4[B-]3(F)F)C=C2)nn1 (stereo not given)
Activity [1]: 1.31 µg/mg
Ratio IC50 [2]: 0.8
Activity [3]: 1.78 µg/mg
Activity [4]: Active
IC50 [5]: 5910 nM
Activity [6]: 3.47 µg/mg
Activity [7]: Toxic
Activity [9]: 0.56 µg/mg
Activity [11]: 3.81 µg/mg
Activity [13]: 5.12 µg/mg
Activity [14]: Active
Activity [15]: Active
Activity [16]: 1.35 µg/mg
Activity [18]: 3.71 µg/mg
